Assay results collected from several papers.
Compare with care: the assays were run in different laboratories.
Cell line: PC-9
Read-out: cell growth or viability
Time: 72 h

For `COc1ccc(NC(=O)NCc2cn(Cc3ccc(C)cc3)nn2)cc1`, the viability was 105% (CCK-8; 20 µM).
For `O=C(NCc1cn(Cc2ccc(Cl)cc2)nn1)Nc1ccccc1Br`, the viability was 94.5% (CCK-8; 20 µM).
`COc1ccc(N(Cc2csc(-c3ccccc3)n2)C(=O)CCCCCC(=O)NO)cc1` has an IC50 of 0.53 µM (MTT).
`O=C(NCc1cn(Cc2ccc(Cl)cc2)nn1)Nc1ccc(Cl)cc1` has a viability of 83.2% (CCK-8; 20 µM).
`O=C(Nc1ccc(F)cc1)Nc1nc2cc(-c3ccc4ncn(CC(=O)N5CCOCC5)c(=O)c4c3)ccc2s1` has an IC50 of over 20 µM (MTT).
For `O=C(Nc1ccc(Cl)cc1)Nc1ccc(-c2cn(Cc3ccc(Br)cc3)nn2)cc1`, the viability was 80.4% (CCK-8; 50 µM).
The viability of `COc1ccc(NC(=O)NCc2cn(Cc3ccc(Br)cc3)nn2)cc1` is reported as 100% (CCK-8; 20 µM).
The viability of `O=C(Nc1ccc(-c2cn(Cc3ccc(Cl)cc3)nn2)cc1)Nc1ccccc1Br` is reported as 103% (CCK-8; 50 µM).
With `COc1ccc(NC(=O)Nc2ccc(-c3cn(Cc4ccc(Br)cc4)nn3)cc2)cc1` the viability was 96.4% (CCK-8; 50 µM).
With `COc1ccc(N(Cc2nc(-c3ccc(F)cc3)cs2)C(=O)CCCCCC(=O)NO)cc1` the IC50 was 0.73 µM (MTT).
`COc1cccc(NC(=O)Nc2nc3cc(-c4ccc5ncn(CCN(C)C)c(=O)c5c4)ccc3s2)c1` gave an IC50 of 5.24 µM (MTT).
`COc1ccc(NC(=O)Nc2ccc(-c3cn(Cc4ccc(C)cc4)nn3)cc2)cc1` has a viability of 96% (CCK-8; 50 µM).
For `COc1ccc(NC(=O)Nc2nc3cc(-c4ccc5ncn(Cc6ccccc6)c(=O)c5c4)ccc3s2)cc1`, the IC50 was over 20 µM (MTT).
For `COc1ccc(NC(=O)Nc2cccc(-c3cn(Cc4ccc(C)cc4)nn3)c2)cc1`, the viability was 92.6% (CCK-8; 50 µM).
`CC(C)CCn1cnc2ccc(-c3ccc4sc(NC(=O)Nc5ccc(F)cc5)nc4c3)cc2c1=O` has an IC50 of 9.09 µM (MTT).
`COc1ccc(NC(=O)NCc2cn(Cc3ccccc3C)nn2)cc1` has a viability of 94.4% (CCK-8; 20 µM).
The viability of `O=C(Nc1cccc(-c2cn(Cc3ccc(Br)cc3)nn2)c1)Nc1ccccc1Br` is reported as 92.6% (CCK-8; 50 µM).
With `O=C(Nc1nc2cc(-c3ccc4ncn(Cc5ccccc5)c(=O)c4c3)ccc2s1)c1ccccc1` the IC50 was over 20 µM (MTT).
With `O=C(NCc1cn(Cc2ccc(Br)cc2)nn1)Nc1ccccc1Br` the viability was 99.2% (CCK-8; 20 µM).
`CCCCNC(=O)Nc1nc2cc(-c3ccc4ncn(Cc5ccccc5)c(=O)c4c3)ccc2s1` gave an IC50 of over 20 µM (MTT).
